Experimental data published in ChEMBL document CHEMBL4706674 (Bioorg Med Chem Lett, 2021).

Legend:
[1] = system: Human immunodeficiency virus 1; experiment: Antiviral activity against wild type HIV-1 NL4-3 infected in MT-2 cells assessed as inhibition of viral replication in presence of 10% of fetal bovine serum by luciferase reporter gene based multicycle replication assay; type: functional, organism-based; settings: Human immunodeficiency virus 1, NL4-3, MT2
[2] = Cytotoxicity against human MT2 cells; type: cell-based
[3] = system: Human immunodeficiency virus 1; experiment: Antiviral activity against wild type HIV-1 NL4-3 harbouring Gag AV370/T371A mutant infected in MT-2 cells assessed as inhibition of viral replication in presence of 10% of fetal bovine serum by luciferase reporter gene based multicycle replication assay; type: functional, organism-based; settings: Human immunodeficiency virus 1, NL4-3, MT2
[4] = system: Human immunodeficiency virus 1; experiment: Antiviral activity against wild type HIV-1 NL4-3 harbouring Gag AV370 mutant infected in MT-2 cells assessed as inhibition of viral replication in presence of 10% of fetal bovine serum by luciferase reporter gene based multicycle replication assay; type: functional, organism-based; settings: Human immunodeficiency virus 1, NL4-3, MT2
Outline: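 Multiple-cycle replication assay in MT-2 cells using NL4-3-derived virus carrying a Renilla luciferase reporter (NLRepRlucP373S) as the growth marker. V370A and ΔV370 viruses are identical to WT except for that single substitution or deletion at position 370.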

[5] = system: Human immunodeficiency virus 1; experiment: Antiviral activity against wild type HIV-1 NL4-3 harbouring Gag V370A mutant infected in MT-2 cells assessed as inhibition of viral replication in presence of 10% of fetal bovine serum by luciferase reporter gene based multicycle replication assay; type: functional, organism-based; settings: Human immunodeficiency virus 1, NL4-3, MT2
[6] = system: Human immunodeficiency virus 1; experiment: Antiviral activity against wild type HIV-1 NL4-3 infected in MT-2 cells assessed as inhibition of viral replication in presence of 40% human serum and 27 mg/ml human serum albumin by luciferase reporter gene based multicycle replication assay; type: functional, organism-based; settings: Human immunodeficiency virus 1, NL4-3, MT2
[7] = Clearance in rat at 1 mg/kg, iv measured after 24 hrs; type: ADME, organism-based; settings: in vivo
Outline: (§1)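 Rats dosed 5 mg/kg PO and 1 mg/kg IV; each value is the mean of 3 rats unless otherwise noted (some n = 2). Vehicle PEG 300/ethanol/Tween 80 (89:10:1 v/v), or PEG 300/ethanol/0.1 N NaOH/Tween 80 (84.5:10:5:0.5 v/v). F, tmax, Cmax and CL come from a full 24 h PK screen. AUCtotal is derived from the full 24 h run plus a 6 h PK screen.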

[8] = Metabolic stability in human liver microsomes assessed as half life; type: ADME, Microsome; settings: time 2 min
[9] = Tmax in rat at 5 mg/kg, po measured after 24 hrs; type: ADME, organism-based; settings: in vivo; outline: as §1
[10] = system: Human immunodeficiency virus 1; experiment: Antiviral activity against wild type HIV-1 NL4-3 harbouring Gag […]/V370A mutant infected in MT-2 cells assessed as inhibition of viral replication in presence of 10% of fetal bovine serum by luciferase reporter gene based multicycle replication assay; type: functional, organism-based; settings: Human immunodeficiency virus 1, NL4-3, MT2
[11] = Metabolic stability in rat liver microsomes assessed as half life; type: ADME, Microsome; settings: time 2 min
[12] = Cmax in rat at 5 mg/kg, po measured after 24 hrs; type: ADME, organism-based; parameters: route oral, dose 5 mg/kg, time 24 hrs; settings: in vivo; outline: as §1
[13] = Volume of distribution at steady state in rat at 1 mg/kg, iv; type: ADME, organism-based; settings: in vivo, read-out: Vdss
[14] = AUCtotal in rat at 5 mg/kg, po measured after 24 hrs; type: ADME, organism-based; parameters: route oral, dose 5 mg/kg, time 24 hrs; settings: in vivo; outline: as §1
[15] = system: Human immunodeficiency virus 1; experiment: Antiviral activity against wild type HIV-1 NL4-3 harbouring Gag A364V mutant infected in MT-2 cells assessed as inhibition of viral replication in presence of 10% of fetal bovine serum by luciferase reporter gene based multicycle replication assay; type: functional, organism-based; settings: Human immunodeficiency virus 1, NL4-3, MT2
[16] = Oral bioavailability in rat measured at 5 mg/kg up to 24 hrs; type: ADME, organism-based; settings: in vivo; outline: as §1
[17] = AUC (0 to 24) in rat at 5 mg/kg, po measured after 24 hrs; type: ADME, organism-based; parameters: route oral, time 24 hrs, dose 5 mg/kg; settings: in vivo
Outline: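 Rats dosed orally at 5 mg/kg (IV arm 1 mg/kg). Vehicle was PEG 300/ethanol/Tween 80 (89:10:1 v/v) or PEG 300/ethanol/0.1 N NaOH/Tween 80 (84.5:10:5:0.5 v/v). Values are the mean of 3 rats unless noted (some n = 2), from a full 24 h PK run; AUC_total also drew on a 6 h PK screen.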

[18] = AUC in rat at 5 mg/kg, po; settings: in vivo

Structure (SMILES)	EC50 [1] [nM]	CC50 [2] [nM]	EC50 [4] [nM]	EC50 [5] [nM]	EC50 [6] [nM]	EC50 [10] [nM]	other results
C=C(C)[C@@H]1CC[C@]2(NCCN3CCS(=O)(=O)CC3)CC[C@]3(C)[C@H](CC[C@@H]4[C@@]5(C)CC=C(CCCC(C(=O)O)C(=O)O)C(C)(C)[C@@H]5CC[C@]43C)[C@@H]12	306	> 30000	–	–	–	–	EC50 [3]: 555 nM
C=C(C)[C@@H]1CC[C@]2(C(=O)O)CC[C@]3(C)[C@H](CC[C@@H]4[C@@]5(C)CC=C(C6=CC7(C6)CC(C(=O)O)(C(=O)O)C7)C(C)(C)[C@@H]5CC[C@]43C)[C@@H]12	28.3	18600	437	85.4	–	–	–
C=C(C)[C@@H]1CC[C@]2(NCCN3CCS(=O)(=O)CC3)CC[C@]3(C)[C@H](CC[C@@H]4[C@@]5(C)CC=C(C6=CC[C@H](C(=O)O)CC6)C(C)(C)[C@@H]5CC[C@]43C)[C@@H]12	1.3	4100	4.1	2	5	–	–
C=C(C)[C@@H]1CC[C@]2(NCCN3CCS(=O)(=O)CC3)CC[C@]3(C)[C@H](CC[C@@H]4[C@@]5(C)CC=C(CCCCC(=O)O)C(C)(C)[C@@H]5CC[C@]43C)[C@@H]12	2.3	10200	–	–	–	–	EC50 [3]: 118 nM
C=C(C)[C@@H]1CC[C@]2(NCCN3CCS(=O)(=O)CC3)CC[C@]3(C)[C@H](CC[C@@H]4[C@@]5(C)CC=C(C6=CC7(C6)CC(C(=O)O)C7)C(C)(C)[C@@H]5CC[C@]43C)[C@@H]12 (some centres undefined)	1.5	11900	5.9	1.6	7	49	clearance [7]: 2.9 mL/min/kg; half-life [8]: 1.15 h; Tmax [9]: 6.3 h; half-life [11]: > 2 h; Cmax [12]: 900 nM; Vd [13]: 1.4 L/kg; AUC [14]: 13.5 µM·h; EC50 [15]: 980 nM; bioavailability [16]: 32%
C=C(C)[C@@H]1CC[C@]2(NCCN3CCC(S(C)(=O)=O)CC3)CC[C@]3(C)[C@H](CC[C@@H]4[C@@]5(C)CC=C(C6=CC[C@H](C(=O)O)CC6)C(C)(C)[C@@H]5CC[C@]43C)[C@@H]12	1.4	9100	4.2	–	6.6	9.6	EC50 [15]: 878 nM
C=C(C)[C@@H]1CC[C@]2(C(=O)O)CC[C@]3(C)[C@H](CC[C@@H]4[C@@]5(C)CC=C(c6ccc(C(=O)O)cc6)C(C)(C)[C@@H]5CC[C@]43C)[C@@H]12	–	–	–	–	316	–	clearance [7]: 1 mL/min/kg; half-life [8]: > 2 h; Tmax [9]: 4 h; half-life [11]: > 2 h; AUC at 24 h [17]: 5.7 µM·h; Vd [13]: 0.1 L/kg
C=C(C)[C@@H]1CC[C@]2(NCCN3CCS(=O)(=O)CC3)CC[C@]3(C)[C@H](CC[C@@H]4[C@@]5(C)CC=C(C6=CCC(C(=O)O)CC6)C(C)(C)[C@@H]5CC[C@]43C)[C@@H]12 (some centres undefined)	0.6	9600	2.1	0.8	8.9	–	–
C=C(C)[C@@H]1CC[C@]2(C(=O)O)CC[C@]3(C)[C@H](CC[C@@H]4[C@@]5(C)CC[C@H](OC(=O)CC(C)(C)C(=O)O)C(C)(C)[C@@H]5CC[C@]43C)[C@@H]12 [BEVIRIMAT]	–	–	–	–	–	–	half-life [8]: > 2 h; Tmax [9]: 1.8 h; half-life [11]: 0.492 h; F ([16]; 5 mg/kg, 24 h): 54%
C=C(C)[C@@H]1CC[C@]2(NCCN3CCS(=O)(=O)CC3)CC[C@]3(C)[C@H](CC[C@@H]4[C@@]5(C)CC=C(c6ccc(C(=O)O)cc6)C(C)(C)[C@@H]5CC[C@]43C)[C@@H]12 [BMS-955176]	–	–	13	2.7	11.5	148	half-life [8]: > 2 h; Tmax [9]: 6 h; EC50 [3]: 23 nM; half-life [11]: > 2 h; Cmax [12]: 1200 nM; AUC [18]: 4.1 µM·h; AUC [14]: 14.2 µM·h
C=C(C)[C@@H]1CC[C@]2(NCCN3CCS(=O)(=O)CC3)CC[C@]3(C)[C@H](CC[C@@H]4[C@@]5(C)CC=C(CCCC(C)(C)C(=O)O)C(C)(C)[C@@H]5CC[C@]43C)[C@@H]12	5.3	8200	–	–	–	–	EC50 [3]: 29.7 nM
C=C(C)[C@@H]1CC[C@]2(NCCN3CCS(=O)(=O)CC3)CC[C@]3(C)[C@H](CC[C@@H]4[C@@]5(C)CC=C(CCC(C)(C)CC(=O)O)C(C)(C)[C@@H]5CC[C@]43C)[C@@H]12	1.3	12300	2.3	–	6.8	1.6	EC50 [15]: 1290 nM
C=C(C)[C@@H]1CC[C@]2(NCCN3CCS(=O)(=O)CC3)CC[C@]3(C)[C@H](CC[C@@H]4[C@@]5(C)CC=C(C6=CC7(C6)CC(C(=O)O)(C(=O)O)C7)C(C)(C)[C@@H]5CC[C@]43C)[C@@H]12	13	> 30000	61.1	28.8	–	–	–
C=C(C)[C@@H]1CC[C@]2(CO)CC[C@]3(C)[C@H](CC[C@@H]4[C@@]5(C)CC=C(C#CC(=O)O)C(C)(C)[C@@H]5CC[C@]43C)[C@@H]12	252	> 10000	> 3000	> 3000	–	–	–
C=C(C)[C@@H]1CC[C@]2(NCCN3CCS(=O)(=O)CC3)CC[C@]3(C)[C@H](CC[C@@H]4[C@@]5(C)CC=C(C6=CC[C@@H](C(=O)O)CC6)C(C)(C)[C@@H]5CC[C@]43C)[C@@H]12	0.9	12200	3.1	1.3	5.7	–	clearance [7]: 4.3 mL/min/kg; half-life [8]: 0.967 h; Tmax [9]: 2.7 h; half-life [11]: > 2 h; Cmax [12]: 1100 nM; Vd [13]: 2.3 L/kg; AUC [14]: 15.8 µM·h; bioavailability [16]: 58%
C=C(C)[C@@H]1CC[C@]2(NCCN3CCC(S(C)(=O)=O)CC3)CC[C@]3(C)[C@H](CC[C@@H]4[C@@]5(C)CC=C(c6ccc(C(=O)O)cc6)C(C)(C)[C@@H]5CC[C@]43C)[C@@H]12	1.9	–	–	–	–	–	–
C=C(C)[C@@H]1CC[C@]2(NCCN3CCS(=O)(=O)CC3)CC[C@]3(C)[C@H](CC[C@@H]4[C@@]5(C)C=CC(=C6CC7(C6)CC(C(=O)O)(C(=O)O)C7)C(C)(C)[C@@H]5CC[C@]43C)[C@@H]12	26.7	> 10000	60.8	53.1	–	–	–
C=C(C)[C@@H]1CC[C@]2(NCCN3CCS(=O)(=O)CC3)CC[C@]3(C)[C@H](CC[C@@H]4[C@@]5(C)CC=C(CC6CCC(C(=O)O)CC6)C(C)(C)[C@@H]5CC[C@]43C)[C@@H]12 (some centres undefined)	3	13500	–	–	–	12.4	EC50 [3]: 5.6 nM; EC50 [15]: 1850 nM
C=C(C)[C@@H]1CC[C@]2(NCCN3CCC(S(C)(=O)=O)CC3)CC[C@]3(C)[C@H](CC[C@@H]4[C@@]5(C)CC=C(C6=CC[C@@H](C(=O)O)CC6)C(C)(C)[C@@H]5CC[C@]43C)[C@@H]12	2.7	9000	2.7	–	5	14.7	EC50 [15]: 1800 nM
C=C(C)[C@@H]1CC[C@]2(NCCN3CCS(=O)(=O)CC3)CC[C@]3(C)[C@H](CC[C@@H]4[C@@]5(C)CC=C(C6=CCC(C(=O)O)(C(=O)O)CC6)C(C)(C)[C@@H]5CC[C@]43C)[C@@H]12	99	13200	40.1	39.2	–	113	–
